# Data published in ChEMBL document CHEMBL4316611, “Design, synthesis and evaluation of novel (S)-tryptamine derivatives containing an allyl group and an aryl sulfonamide unit as anticancer agents” (Bioorg Med Chem Lett, 2019).
# pIC50: −log10 of the molar value.
# Tests used:
# [1] = system: CNE; experiment: Cytotoxicity in human CNE1 cells assessed as reduction in cell viability incubated for 48 hrs by MTT assay; assay type: functional, cell-based
# Outline: (§1)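 MTT viability assay; cells exposed continuously to compounds for 48 h. IC50 values reported as mean ± SD. Cisplatin served as positive control.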
# [2] = system: HepG2; experiment: Induction of apoptosis in human HepG2 cells assessed as viable cells level at 30 uM incubated for 48 hrs by Annexin V-FITC/propidium iodide staining based flow cytometry (reference value: 94.56%); assay type: functional
# [3] = system: HepG2; experiment: Induction of apoptosis in human HepG2 cells assessed as necrotic cells level at 30 uM incubated for 48 hrs by Annexin V-FITC/propidium iodide staining based flow cytometry (reference value: 0.53%); assay type: functional
# [4] = system: HepG2; experiment: Induction of apoptosis in human HepG2 cells assessed as necrotic cells level at 20 uM incubated for 48 hrs by Annexin V-FITC/propidium iodide staining based flow cytometry (reference value: 0.53%); assay type: functional
# [5] = system: HepG2; experiment: Induction of apoptosis in human HepG2 cells assessed as early apoptotic cells level at 30 uM incubated for 48 hrs by Annexin V-FITC/propidium iodide staining based flow cytometry (reference value: 2.89%); assay type: functional
# [6] = system: HepG2; experiment: Induction of apoptosis in human HepG2 cells assessed as late apoptotic cells level at 20 uM incubated for 48 hrs by Annexin V-FITC/propidium iodide staining based flow cytometry (reference value: 2.02%); assay type: functional
# [7] = system: HeLa; experiment: Cytotoxicity in human HeLa cells assessed as reduction in cell viability incubated for 48 hrs by MTT assay; assay type: functional, cell-based; outline: as §1
# [8] = system: HepG2; experiment: Induction of apoptosis in human HepG2 cells assessed as necrotic cells level at 10 uM incubated for 48 hrs by Annexin V-FITC/propidium iodide staining based flow cytometry (reference value: 0.53%); assay type: functional
# [9] = system: HepG2; experiment: Induction of cell cycle arrest in human HepG2 cells assessed as accumulation at G1 phase at 35 uM incubated for 24 hrs by propidium iodide staining based flow cytometry (reference value: 39.79%); assay type: functional
# [10] = system: HepG2; experiment: Induction of apoptosis in human HepG2 cells assessed as viable cells level at 10 uM incubated for 48 hrs by Annexin V-FITC/propidium iodide staining based flow cytometry (reference value: 94.56%); assay type: functional
# [11] = system: HepG2; experiment: Induction of apoptosis in human HepG2 cells assessed as late apoptotic cells level at 30 uM incubated for 48 hrs by Annexin V-FITC/propidium iodide staining based flow cytometry (reference value: 2.02%); assay type: functional
# [12] = system: HepG2; experiment: Induction of apoptosis in human HepG2 cells assessed as early apoptotic cells level at 10 uM incubated for 48 hrs by Annexin V-FITC/propidium iodide staining based flow cytometry (reference value: 2.89%); assay type: functional
# [13] = system: HepG2; experiment: Induction of apoptosis in human HepG2 cells assessed as early apoptotic cells level at 20 uM incubated for 48 hrs by Annexin V-FITC/propidium iodide staining based flow cytometry (reference value: 2.89%); assay type: functional
# [14] = system: HepG2; experiment: Induction of apoptosis in human HepG2 cells assessed as viable cells level at 20 uM incubated for 48 hrs by Annexin V-FITC/propidium iodide staining based flow cytometry (reference value: 94.56%); assay type: functional
# [15] = system: A549; experiment: Cytotoxicity in human A549 cells assessed as reduction in cell viability incubated for 48 hrs by MTT assay; assay type: functional, cell-based; conditions: A549, 48 h; outline: as §1
# [16] = system: HepG2; experiment: Induction of apoptosis in human HepG2 cells assessed as late apoptotic cells level at 10 uM incubated for 48 hrs by Annexin V-FITC/propidium iodide staining based flow cytometry (reference value: 2.02%); assay type: functional
# [17] = system: HepG2; experiment: Induction of cell cycle arrest in human HepG2 cells assessed as accumulation at G1 phase at 15 uM incubated for 24 hrs by propidium iodide staining based flow cytometry (reference value: 39.79%); assay type: functional
# [18] = system: HepG2; experiment: Inhibition of colony formation in human HepG2 cells incubated for 14 days by Giemsa staining based assay; assay type: functional, cell-based
# Outline: (§2)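 Colony formation assay: cells exposed at 0, 2.5, 5 and 7.5 μM for 2 weeks. Colonies imaged and quantified by image analysis. Inhibition rate expressed as mean ± SD against control.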
# [19] = system: HepG2; experiment: Cytotoxicity in human HepG2 cells assessed as reduction in cell viability incubated for 48 hrs by MTT assay; assay type: functional, cell-based; conditions: HepG2, 48 h; outline: as §1
# [20] = system: HepG2; experiment: Induction of cell cycle arrest in human HepG2 cells assessed as accumulation at G1 phase at 25 uM incubated for 24 hrs by propidium iodide staining based flow cytometry (reference value: 39.79%); assay type: functional
# [21] = system: HepG2; experiment: Induction of cell cycle arrest in human HepG2 cells assessed as accumulation at G1 phase incubated for 24 hrs by propidium iodide staining based flow cytometry; assay type: functional
# [22] = system: HepG2; experiment: Inhibition of colony formation in human HepG2 cells at 7.5 uM incubated for 14 days by Giemsa staining based assay; assay type: functional; conditions: HepG2, 336 h; outline: as §2
smiles,measurement,setting,value
C=CC[C@@H](Cc1c[nH]c2ccccc12)NS(=O)(=O)c1c(C(C)C)cc(C(C)C)cc1C(C)C,pIC50,[1],4.74
same,Activity,[2],25.38%
same,Activity,[3],0.91%
same,Activity,[4],0.75%
same,Activity,[5],53.46%
same,Activity,[6],4.85%
same,pIC50,[7],4.78
same,Activity,[8],0.69%
same,Activity,[9],53.35%
same,Activity,[10],89.7%
same,Activity,[11],20.25%
same,Activity,[12],6.63%
same,Activity,[13],21.29%
same,Activity,[14],73.08%
same,pIC50,[15],4.73
same,Activity,[16],2.96%
same,Activity,[17],44.89%
same,inhibition,[18],Dose-dependent effect
same,pIC50,[19],4.78
same,Activity,[20],48.82%
same,Activity,[21],Dose-dependent effect
same,inhibition at 7.5 µM,[22],95%
